The structures appear in SMILES notation.

The values below come from ChEMBL document CHEMBL1134377, “New synthesis of benzo-delta-carbolines, cryptolepines, and their salts: in vitro cytotoxic, antiplasmodial, and antitrypanosomal activities of delta-carbolines, benzo-delta-carbolines, and cryptolepines” (J Med Chem, 2001).

Experiment [1] deals with Trypanosoma cruzi. Kind of experiment: Antitrypanosomal activity against (Trypanosoma cruzi) trypomastigotes (concentration of compound tested on trypomastigote motility). In kind it is functional, organism-based. An outline of the steps:
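Tulahuen LacZ clone 4 trypomastigotes harvested from infected murine L6 muscle cell cultures; 2-fold drug dilutions from 200 to 1.5 µM, 48 h; motility scored by microscopy; value is concentration with no detectable motility effect, mean of 2 independent experiments.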

Experiment [2] concerns Plasmodium falciparum. Kind of experiment: Selectivity index against Plasmodium falciparum. The experiment is classed as functional.
Experiment [3] deals with Trypanosoma cruzi. The experiment in a line: Antitrypanosomal activity against Trypanosoma cruzi amastigotes. In kind it is functional, organism-based.
The test system of the next experiment is L6. The experiment in a line: In vitro cytotoxicity against L6 cells. In kind it is functional, cell-based, Rattus norvegicus.
Experiment [4] deals with Trypanosoma cruzi. Kind of experiment: Index of selectivity was determined in Trypanosoma cruzi. In kind it is functional. The gist of the method:
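Ratio of IC50 on L6 cells to IC50 on intracellular amastigote proliferation of T. cruzi.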

Experiment [5] deals with Plasmodium falciparum. Kind of experiment: Antiplasmodial activity against chloroquine-resistant Plasmodium falciparum K1. The experiment is classed as functional, organism-based. An outline of the steps: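 K1 strain kept in continuous culture on human erythrocytes. Asynchronous cultures (1% parasitemia, 1% final hematocrit) exposed to serial dilutions of drug (DMSO stocks; final DMSO ≤0.2%) for 24 h at 37 °C. 0.5 µCi [3H]hypoxanthine per well was then added for a further 24 h. Inhibition is incorporation versus untreated controls on the same plate. IC50 taken from concentration-response curves, mean ± SD of several independent experiments.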

Experiment [6] concerns Trypanosoma cruzi. Kind of experiment: Antitrypanosomal activity against Trypanosoma cruzi epimastigotes. The experiment is classed as functional, organism-based.

Broadly, the IC50 is the midpoint of a concentration-inhibition curve. Read a high IC50 as lower potency. In the case of `c1csc(-c2cnc3c(c2)[nH]c2ccccc23)c1`, the IC50 with Trypanosoma cruzi [1] (Trypanosoma cruzi) was found to be 200 µM; in the experiment on Trypanosoma cruzi [3] (Trypanosoma cruzi), 8.4 µM; in the experiment on L6 (Rattus norvegicus, L6), 54 µM; in the experiment on Plasmodium falciparum [5] (Plasmodium falciparum), 16.8 µM; in the experiment with Trypanosoma cruzi [6] (Trypanosoma cruzi), 6.8 µM. Besides, the results for the IS in the experiment with Plasmodium falciparum [2] and with Trypanosoma cruzi [4] were 3.2 and 6.4, respectively.

In the case of `C[n+]1c2ccccc2cc2[nH]c3ccccc3c21.O=S(=O)([O-])C(F)(F)F`, the IC50 came out at 50 µM with Trypanosoma cruzi [1] (Trypanosoma cruzi); 0.125 µM with Trypanosoma cruzi [3] (Trypanosoma cruzi); 8.1 µM with L6 (Rattus norvegicus, L6); 0.33 µM with Plasmodium falciparum [5] (Plasmodium falciparum); 1.3 µM in the experiment with Trypanosoma cruzi [6] (Trypanosoma cruzi). In addition, the results for the IS in the experiment on Plasmodium falciparum [2] and in the experiment on Trypanosoma cruzi [4] were 24.5 and 64.8, respectively.

As to `c1ccc2nc(-c3cc[nH]c4c5ccccc5nc3-4)ccc2c1`, the IC50 is 100 µM with Trypanosoma cruzi [1] (Trypanosoma cruzi); 6.4 µM in the experiment on Trypanosoma cruzi [3] (Trypanosoma cruzi); 41.6 µM in the experiment on L6 (Rattus norvegicus, L6); 16.3 µM with Plasmodium falciparum [5] (Plasmodium falciparum); 26.4 µM in the experiment on Trypanosoma cruzi [6] (Trypanosoma cruzi). In addition, the IS is listed as 2.6 in the experiment on Plasmodium falciparum [2] and 6.5 in the experiment on Trypanosoma cruzi [4].

As to `c1ccc(-c2cc[nH]c3c4ccccc4nc2-3)cc1`, the IC50 is 25 µM in the experiment with Trypanosoma cruzi [1] (Trypanosoma cruzi); 11.9 µM in the experiment with Trypanosoma cruzi [3] (Trypanosoma cruzi); 14.3 µM in the experiment on L6 (Rattus norvegicus, L6); 38.5 µM with Plasmodium falciparum [5] (Plasmodium falciparum); 11.1 µM in the experiment with Trypanosoma cruzi [6] (Trypanosoma cruzi). In addition, the IS in the experiment on Plasmodium falciparum [2] worked out at 0.4; with Trypanosoma cruzi [4], 1.2.

Turning to `c1ccc2c(c1)[nH]c1cccnc12`, the IC50 came out at 100 µM with Trypanosoma cruzi [1] (Trypanosoma cruzi); 23.5 µM in the experiment with Trypanosoma cruzi [3] (Trypanosoma cruzi); 229 µM with L6 (Rattus norvegicus, L6); 104 µM in the experiment with Plasmodium falciparum [5] (Plasmodium falciparum); 23.2 µM in the experiment with Trypanosoma cruzi [6] (Trypanosoma cruzi). For the same compound, the IS in the experiment with Plasmodium falciparum [2] worked out at 2.2; with Trypanosoma cruzi [4] it was 9.7.

For the compound `c1ccc(-c2c[nH]c3c4ccccc4nc-3c2-c2ccccc2)cc1`, the IC50 was 100 µM in the experiment on Trypanosoma cruzi [1] (Trypanosoma cruzi); 108 µM in the experiment with Trypanosoma cruzi [3] (Trypanosoma cruzi); more than 156 µM in the experiment on L6 (Rattus norvegicus, L6); 259 µM in the experiment with Plasmodium falciparum [5] (Plasmodium falciparum); more than 312 µM in the experiment with Trypanosoma cruzi [6] (Trypanosoma cruzi). The IS in the experiment with Plasmodium falciparum [2] was more than 0.6; in the experiment with Trypanosoma cruzi [4], more than 1.5.

For `Oc1ccc2[nH]c3cccnc3c2c1`, the IC50 in the experiment with Trypanosoma cruzi [1] (Trypanosoma cruzi) stood at 200 µM; with Trypanosoma cruzi [3] (Trypanosoma cruzi), 122 µM; with L6 (Rattus norvegicus, L6) it was 235 µM; in the experiment with Plasmodium falciparum [5] (Plasmodium falciparum), 56.5 µM; with Trypanosoma cruzi [6] (Trypanosoma cruzi), 129 µM. Further, the IS in the experiment with Plasmodium falciparum [2] turned out to be 4.2; in the experiment on Trypanosoma cruzi [4] it was 1.9.

With `Cc1cc[nH]c2c3ccccc3nc1-2`, the IC50 in the experiment on Trypanosoma cruzi [1] (Trypanosoma cruzi) stood at 100 µM; with Trypanosoma cruzi [3] (Trypanosoma cruzi), 10.4 µM; in the experiment with L6 (Rattus norvegicus, L6), 82.4 µM; in the experiment on Plasmodium falciparum [5] (Plasmodium falciparum), 45.6 µM; in the experiment on Trypanosoma cruzi [6] (Trypanosoma cruzi), 6.6 µM. For the same compound, the IS with Plasmodium falciparum [2] is reported as 1.8; with Trypanosoma cruzi [4], 7.9.

In the case of `c1csc(-c2ccnc3c2[nH]c2ccccc23)c1`, the IC50 in the experiment on Trypanosoma cruzi [1] (Trypanosoma cruzi) was 200 µM; in the experiment on Trypanosoma cruzi [3] (Trypanosoma cruzi) it was 1.8 µM; in the experiment with L6 (Rattus norvegicus, L6), 1.8 µM; in the experiment on Plasmodium falciparum [5] (Plasmodium falciparum), 14.8 µM; in the experiment with Trypanosoma cruzi [6] (Trypanosoma cruzi) it was 11.2 µM. The figures for the IS in the experiment with Plasmodium falciparum [2] and in the experiment on Trypanosoma cruzi [4] were 0.12 and 1, respectively.

Take `Cc1c(-c2ccccc2)c[nH]c2c3ccccc3nc1-2`: the IC50 in the experiment with Trypanosoma cruzi [1] (Trypanosoma cruzi) was 6.25 µM; with Trypanosoma cruzi [3] (Trypanosoma cruzi), 1.9 µM; with L6 (Rattus norvegicus, L6), 21.3 µM; with Plasmodium falciparum [5] (Plasmodium falciparum), 23.6 µM; in the experiment on Trypanosoma cruzi [6] (Trypanosoma cruzi) it was 2.3 µM. Besides, the figures for the IS in the experiment on Plasmodium falciparum [2] and in the experiment on Trypanosoma cruzi [4] were 0.9 and 11.2, respectively.

For the compound `c1ccc(-c2cc[nH]c3c4ccccc4nc2-3)nc1`, the IC50 in the experiment with Trypanosoma cruzi [1] (Trypanosoma cruzi) was determined as 25 µM; with Trypanosoma cruzi [3] (Trypanosoma cruzi), 18.8 µM; with L6 (Rattus norvegicus, L6) it was 75.1 µM; in the experiment with Plasmodium falciparum [5] (Plasmodium falciparum) it was 33.1 µM; in the experiment on Trypanosoma cruzi [6] (Trypanosoma cruzi), 58.4 µM. For the same compound, the IS was 2.3 with Plasmodium falciparum [2] and 4 in the experiment on Trypanosoma cruzi [4].

In the case of `C[n+]1cccc2[nH]c3ccccc3c21.[Cl-]`, the IC50 with Trypanosoma cruzi [1] (Trypanosoma cruzi) was 200 µM; in the experiment on Trypanosoma cruzi [3] (Trypanosoma cruzi), 192 µM; in the experiment with L6 (Rattus norvegicus, L6), more than 230 µM; in the experiment on Plasmodium falciparum [5] (Plasmodium falciparum) it was 1.6 µM; in the experiment on Trypanosoma cruzi [6] (Trypanosoma cruzi), 428 µM. Moreover, the figures for the IS in the experiment on Plasmodium falciparum [2] and with Trypanosoma cruzi [4] were more than 138 and more than 1, respectively.

Turning to `Cn1cccc2nc3ccccc3c1-2`, the IC50 is 200 µM in the experiment with Trypanosoma cruzi [1] (Trypanosoma cruzi); 258 µM in the experiment with Trypanosoma cruzi [3] (Trypanosoma cruzi); more than 220 µM in the experiment on L6 (Rattus norvegicus, L6); 2.2 µM in the experiment on Plasmodium falciparum [5] (Plasmodium falciparum); more than 550 µM in the experiment with Trypanosoma cruzi [6] (Trypanosoma cruzi). Also, the IS with Plasmodium falciparum [2] was more than 100; with Trypanosoma cruzi [4], more than 1.

For `Nc1ccccc1-c1c[nH]c2c3ccccc3nc-2c1`, the IC50 came to 50 µM with Trypanosoma cruzi [1] (Trypanosoma cruzi); 11.2 µM in the experiment with Trypanosoma cruzi [3] (Trypanosoma cruzi); 14.3 µM in the experiment on L6 (Rattus norvegicus, L6); 29.3 µM in the experiment on Plasmodium falciparum [5] (Plasmodium falciparum); 10.4 µM with Trypanosoma cruzi [6] (Trypanosoma cruzi). In addition, the IS in the experiment on Plasmodium falciparum [2] amounted to 0.5; in the experiment on Trypanosoma cruzi [4], 1.3.

In the case of `c1ccc(-c2c[nH]c3c4ccccc4nc-3c2)nc1`, the IC50 in the experiment with Trypanosoma cruzi [1] (Trypanosoma cruzi) came out at 50 µM; in the experiment with Trypanosoma cruzi [3] (Trypanosoma cruzi), 20.8 µM; in the experiment with L6 (Rattus norvegicus, L6), 204 µM; with Plasmodium falciparum [5] (Plasmodium falciparum) it was 22.1 µM; in the experiment with Trypanosoma cruzi [6] (Trypanosoma cruzi) it was 49.8 µM. Also, the values for the IS in the experiment with Plasmodium falciparum [2] and with Trypanosoma cruzi [4] were 9.2 and 9.8, respectively.

As for `c1ccc(-c2c[nH]c3c4ccccc4nc-3c2)cc1`, the IC50 is 200 µM in the experiment with Trypanosoma cruzi [1] (Trypanosoma cruzi); 8.6 µM with Trypanosoma cruzi [3] (Trypanosoma cruzi); 37.2 µM in the experiment on L6 (Rattus norvegicus, L6); 129 µM in the experiment with Plasmodium falciparum [5] (Plasmodium falciparum). Moreover, the IS in the experiment on Plasmodium falciparum [2] turned out to be 0.3; with Trypanosoma cruzi [4], 4.3.

In the case of `CCc1cc[nH]c2c3ccccc3nc1-2`, the IC50 in the experiment with Trypanosoma cruzi [1] (Trypanosoma cruzi) was determined as 50 µM; with Trypanosoma cruzi [3] (Trypanosoma cruzi), 12.2 µM; with L6 (Rattus norvegicus, L6) it was 44.9 µM; in the experiment with Plasmodium falciparum [5] (Plasmodium falciparum), 66.8 µM; with Trypanosoma cruzi [6] (Trypanosoma cruzi) it was 21.4 µM. The figures for the IS in the experiment with Plasmodium falciparum [2] and with Trypanosoma cruzi [4] were 0.7 and 3.7, respectively.

Take `Nc1ccccc1-c1cc[nH]c2c3ccccc3nc1-2`: the IC50 came to 50 µM in the experiment with Trypanosoma cruzi [1] (Trypanosoma cruzi); 18.9 µM with Trypanosoma cruzi [3] (Trypanosoma cruzi); 16.2 µM in the experiment on L6 (Rattus norvegicus, L6); 23.9 µM in the experiment on Plasmodium falciparum [5] (Plasmodium falciparum); 34.4 µM with Trypanosoma cruzi [6] (Trypanosoma cruzi). The IS with Plasmodium falciparum [2] came out at 0.7; in the experiment with Trypanosoma cruzi [4] it was 0.9.

Consider `O=C(c1c2nc3ccccc3c-2[nH]c2ccccc12)c1c2nc3ccccc3c-2[nH]c2ccccc12`, for which the IC50 is 100 µM in the experiment on Trypanosoma cruzi [1] (Trypanosoma cruzi); 5.7 µM with Trypanosoma cruzi [3] (Trypanosoma cruzi); 15.2 µM in the experiment on L6 (Rattus norvegicus, L6); 6.4 µM in the experiment on Plasmodium falciparum [5] (Plasmodium falciparum); more than 200 µM in the experiment on Trypanosoma cruzi [6] (Trypanosoma cruzi). The IS with Plasmodium falciparum [2] came to 2.4; in the experiment on Trypanosoma cruzi [4], 2.7.

Take `CCc1c2ccccc2[n+](C)c2c1[nH]c1ccccc12.O=S(=O)([O-])C(F)(F)F`: the half-inhibitory concentration (IC50) with Trypanosoma cruzi [1] (Trypanosoma cruzi) stood at 50 µM; with Trypanosoma cruzi [3] (Trypanosoma cruzi) it was 0.39 µM; in the experiment on L6 (Rattus norvegicus, L6), 6.8 µM; in the experiment with Plasmodium falciparum [5] (Plasmodium falciparum), 0.48 µM; in the experiment on Trypanosoma cruzi [6] (Trypanosoma cruzi), 0.34 µM. The IS in the experiment on Plasmodium falciparum [2] stood at 14.1; in the experiment with Trypanosoma cruzi [4], 17.4.

In the case of `C[n+]1cccc2[nH]c3ccccc3c21.O=S(=O)([O-])C(F)(F)F`, the IC50 with Trypanosoma cruzi [1] is 100 µM; in the experiment on Trypanosoma cruzi [3], 199 µM; in the experiment with L6 (l6) it was more than 150 µM; in the experiment with Plasmodium falciparum [5] it was 1.5 µM; in the experiment with Trypanosoma cruzi [6], more than 300 µM. Also, the IS in the experiment on Plasmodium falciparum [2] is recorded as more than 100; in the experiment with Trypanosoma cruzi [4], more than 1.

Consider `c1ccc2nc(-c3c[nH]c4c5ccccc5nc-4c3)ccc2c1`, for which the figures for the IS in the experiment on Plasmodium falciparum [2] and in the experiment with Trypanosoma cruzi [4] were 1.6 and 6.9, respectively. Besides, the IC50 in the experiment with Trypanosoma cruzi [3] (Trypanosoma cruzi) came out at 3.3 µM; in the experiment with L6 (Rattus norvegicus, L6) it was 22.7 µM; in the experiment with Plasmodium falciparum [5] (Plasmodium falciparum) it was 14.2 µM; in the experiment with Trypanosoma cruzi [6] (Trypanosoma cruzi) it was 18.6 µM.

In the case of `C[n+]1c2ccccc2c(-c2ccccc2)c2[nH]c3ccccc3c21.O=S(=O)([O-])C(F)(F)F`, the IC50 worked out at 12.5 µM with Trypanosoma cruzi [1] (Trypanosoma cruzi); 0.88 µM in the experiment with Trypanosoma cruzi [3] (Trypanosoma cruzi); 6.8 µM in the experiment with L6 (Rattus norvegicus, L6); 1.1 µM in the experiment with Plasmodium falciparum [5] (Plasmodium falciparum); 0.54 µM in the experiment on Trypanosoma cruzi [6] (Trypanosoma cruzi). Besides, the IS with Plasmodium falciparum [2] is reported as 6.2; with Trypanosoma cruzi [4] it was 7.7.
